# Data from ChEMBL document CHEMBL1140328, “Synthesis and mechanism of action studies of a series of norindenoisoquinoline topoisomerase I poisons reveal an inhibitor with a flipped orientation in the ternary DNA-enzyme-inhibitor complex as determined by X-ray crystallographic analysis” (2005).
# What was measured:
# [1] = Concentration required to inhibit the growth of human Colon […] cells; assay type: functional
# How it was run: (§1)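 NCI screen of about 55 human cancer cell lines; GI50 per cell line over a test range of 10⁻⁸ to 10⁻⁴ M. Mean graph midpoint is the average GI50 across all lines tested, with values outside the range set to 10⁻⁸ or 10⁻⁴ M.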
# [2] = Concentration required to inhibit the growth of human Ovarian OVCAR cells; assay type: functional; how it was run: as §1
# [3] = target: T1, DNA topoisomerase 1 (Homo sapiens) (UniProt P11387); test: Topoisomerase-I mediated DNA Cleavage activity at 30 degree C for 30 min relative to NSC 314622; Range = 25-75%
# T1 sequence (whole entry): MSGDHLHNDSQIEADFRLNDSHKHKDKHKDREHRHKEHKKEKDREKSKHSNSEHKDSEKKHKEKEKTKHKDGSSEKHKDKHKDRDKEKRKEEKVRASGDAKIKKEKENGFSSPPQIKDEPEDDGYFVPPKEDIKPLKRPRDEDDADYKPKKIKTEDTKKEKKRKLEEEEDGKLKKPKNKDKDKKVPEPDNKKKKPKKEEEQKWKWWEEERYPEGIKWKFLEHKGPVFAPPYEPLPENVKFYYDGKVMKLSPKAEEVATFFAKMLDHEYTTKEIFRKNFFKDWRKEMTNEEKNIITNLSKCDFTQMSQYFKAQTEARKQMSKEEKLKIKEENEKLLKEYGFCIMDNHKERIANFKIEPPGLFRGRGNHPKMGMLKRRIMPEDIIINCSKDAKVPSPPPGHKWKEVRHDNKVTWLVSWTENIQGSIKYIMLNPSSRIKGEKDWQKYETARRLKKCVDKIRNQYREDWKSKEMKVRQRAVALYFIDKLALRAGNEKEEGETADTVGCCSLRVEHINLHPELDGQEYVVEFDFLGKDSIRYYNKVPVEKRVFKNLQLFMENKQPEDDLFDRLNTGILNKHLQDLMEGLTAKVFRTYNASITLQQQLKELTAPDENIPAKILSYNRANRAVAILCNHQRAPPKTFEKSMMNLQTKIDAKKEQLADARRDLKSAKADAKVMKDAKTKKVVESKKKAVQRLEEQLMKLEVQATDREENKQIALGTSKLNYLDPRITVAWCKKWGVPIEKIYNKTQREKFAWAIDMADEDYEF
# [4] = Concentration required to inhibit the growth of human Melanoma UACC-62 cells; assay type: functional; how it was run: as §1
# [5] = Concentration required to inhibit the growth of human Lung HOP-62 cells; assay type: functional; how it was run: as §1
# [6] = Concentration required to inhibit the growth of human Breast MDA-MB-435 cells; assay type: functional; how it was run: as §1
# [7] = Concentration required to inhibit the growth of human Renal SN12C cells; assay type: functional; how it was run: as §1
# [8] = Concentration required to inhibit the growth of human CNSSF-539 cells; assay type: functional; how it was run: as §1
# [9] = Concentration required to inhibit the growth of human ProstateDU-145 cells; assay type: functional; details: DU-145; how it was run: as §1
# [10] = Concentration required to inhibit the growth of human Prostate DU-145 cells; assay type: functional; how it was run: as §1
# [11] = Concentration required to inhibit the growth of human OvarianOVCAR cells; assay type: functional; how it was run: as §1
# [12] = Concentration required to inhibit the growth of human LungHOP-62 cells; assay type: functional
# How it was run: (§2)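 Assayed in the National Cancer Institute screen, a panel of approximately 55 human cancer cell lines. Compounds were tested over a concentration range of 10⁻⁸ to 10⁻⁴ molar, and growth inhibition was expressed as GI₅₀ for each cell line.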
# [13] = Concentration required to inhibit the growth of human ColonHCT-11 cells; assay type: functional; how it was run: as §2
# [14] = target: T1, DNA topoisomerase 1 (Homo sapiens); test: Topoisomerase-I mediated DNA Cleavage activity at 30 degree C for 30 min relative to NSC 314622; Range = 75-175%
# [15] = Concentration required to inhibit the growth of human prostate DU-145 cells; assay type: functional; how it was run: as §1
Cleavage [3] [%],Cleavage [14] [%],Compound,GI50 [1] [µM],GI50 [2] [µM],GI50 [4] [µM],GI50 [5] [µM],GI50 [6] [µM],GI50 [7] [µM],GI50 [8] [µM],GI50 [9] [µM],GI50 [10] [µM],GI50 [11] [µM],GI50 [12] [µM],GI50 [13] [µM],GI50 [15] [µM]
75,–,COc1cc2c(c(OC)c1OC)-c1ncc3c(OC)c(OC)c(OC)cc3c1C2,27.8,21.5,21.1,28.5,23,20.3,–,–,29.6,–,–,–,–
75,–,COc1cc2c3c(n(C)c(=O)c2cc1OC)-c1cc2c(cc1C3=O)OCO2,35,73,4.2,1.3,96,68,–,–,37,–,–,–,–
75,–,c1c2c(cc3c1OCO3)-c1ncc3cc4c(cc3c1C2)OCO4,0.283,0.0232,0.19,0.227,< 0.01,0.0414,0.598,–,–,–,–,–,–
75,–,COc1cc2c3c(ncc2c(OC)c1OC)-c1cc2c(cc1C3)OCO2,22.1,–,–,–,> 100,–,–,–,–,–,–,–,26.9
–,175,COc1cc2c(cc1OC)-c1ncc3cc4c(cc3c1C2)OCO4,11.1,61.2,> 100,–,63.4,> 100,23.4,–,25.3,–,–,–,–

# Second part, the compound before the results:
Compound,Cleavage [3] [%],Cleavage [14] [%],GI50 [1] [µM],GI50 [2] [µM],GI50 [4] [µM],GI50 [5] [µM],GI50 [6] [µM],GI50 [7] [µM],GI50 [8] [µM],GI50 [9] [µM],GI50 [10] [µM],GI50 [11] [µM],GI50 [12] [µM],GI50 [13] [µM],GI50 [15] [µM]
COc1cc2c(cc1OC)-c1ncc3c(OC)c(OC)c(OC)cc3c1C2,75,–,8.81,0.529,3.84,16,–,–,–,–,–,–,–,–,–
COc1cc2cnc3c(c2c(OC)c1OC)Cc1cc2c(cc1-3)OCO2,75,–,0.0694,0.403,0.439,0.234,0.178,0.602,0.869,> 100,–,–,–,–,–
COc1cc2c(c(OC)c1OC)-c1ncc3cc(OC)c(OC)c(OC)c3c1C2,–,–,33.5,–,17.4,35.4,20.8,17.6,–,–,26.6,19.1,–,–,–
COc1cc2c(c(OC)c1OC)-c1ncc3cc4c(cc3c1C2)OCO4,–,–,18.8,15.5,19.3,21.7,13.2,13.4,–,–,23.2,–,–,–,–
COc1cc2c(cc1OC)-c1ncc3cc(OC)c(OC)cc3c1C2,75,–,> 50,> 50,> 50,–,> 50,> 50,> 50,–,> 50,–,–,–,–
CC[C@@]1(O)C(=O)OCc2c1cc1n(c2=O)Cc2cc3ccccc3nc2-1 [CAMPTOTHECIN],–,–,–,–,–,–,–,–,0.01,–,–,0.22,0.01,0.03,–
COc1cc2cnc3c(c2cc1OC)Cc1cc2c(cc1-3)OCO2,–,175,> 100,–,< 0.01,0.0721,< 0.01,> 100,< 0.01,–,0.0281,–,–,–,–
COc1cc2c(cc1OC)-c1ncc3cc(OC)c(OC)c(OC)c3c1C2,–,–,31.8,15.9,7.42,34.8,16.2,14.4,14,–,21.7,–,–,–,–
COc1ccc(OC)c2c3c(ncc12)-c1cc2c(cc1C3)OCO2,75,–,0.249,26.9,> 100,< 0.01,> 100,> 100,–,–,48.4,–,–,–,–
COc1cc2c(cc1OC)-c1ncc3c(OC)ccc(OC)c3c1C2,–,–,17.8,15.4,18,21.4,23.4,14.8,14,–,28.1,–,–,–,–
